Source: PubChem BioAssay (several laboratories)
Beta apoptosis: blocks beta cell apoptosis. INS-1E cytokine-induced death, ATP luminescence, 48 h; percent of positive-control rescue, neutral wells zero. protection from apoptosis, % (no concentration beside the values). 300,000 compounds, 0.8% hits. AID 435005;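 active = Every replicate reaches about 75%, or at least half do and their mean reaches it too, limit read from the data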;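 note: 0% = cytokine-treated negative control wells and 100% = positive control rescue; higher means more ATP so stronger rescue from cytokine killing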
T cruzi inh: blocks replication of Trypanosoma cruzi. T. cruzi beta-gal in NIH3T3, luminescence, 90 h. 300,000 compounds, 1.4% hits. inhibition, % (no concentration beside the values);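 active = mean inhibition across valid replicates above about 55%, limit read from the data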;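 note: signal also drops with host cell toxicity which is not excluded here; 0% = plate median of DMSO wells and 100% = zero luminescence signal; higher percent means less beta-gal luminescence so fewer parasites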
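Test system: β-gal T. cruzi (Tulahuen C4) inside NIH/3T3 cells / Quantity: 5,000 cells/well / Measured by: luminescence from GalScreen with 0.05% NP40, read after 60 min / Medium: DMEM plus 2% FBS / Measure: parasite load inhibition, % / Reagent: Tulahuen C4 trypomastigotes, 5000/well / Schedule: co-culture of at least 90 h after 3 h attachment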
Mot1-301 SUMO: blocks SUMOylation pathway, rescuing yeast Mot1-301 growth. S. cerevisiae Mot1-301 growth rescue, ATP luminescence, 38.5C; percent above DMSO median, 100 means doubled. AID 2716. growth rescue, % at 18.8 µM. 320,000 compounds, 1% hits;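 active = every valid replicate shows activation above 250% relative to neutral control wells; inactive = the rest, any valid replicate at or below 250%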;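 note: OY570 slx delta 5 strain wells were the positive control but not used for scaling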
WT yeast gro inh: growth inhibition of WT yeast, mitochondrial fusion screen; mitochondrial fusion phenotypic screen, WT strain; 190,000 compounds, 2.1% hits; inhibition, % at 10 µM; AID 1362; in the data active = inhibition above about 58%; tested in S. cerevisiae
CSC inhib: blocks cancer stem cells; cancer stem cell-like cells viability, luminescence; inhibition, % at 7.5 µM; 300,000 compounds, 1.1% hits; in the data active = inhibition above about 75%; tested in HMLE shEcad cells
Efflux pump inh: antifungal efflux pump inhibition, Nile Red retention | S. cerevisiae Candida pump triplex | inhibition, % at 10 µM | 330,000 compounds, 0.44% hits | AID 485275;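 active = plate passing quality check with inhibition over a set limit, or well fluorescence over plate mean plus 4 SD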;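 note: Nile Red retained in pooled yeast measured as flow cytometry median fluorescence; 0% = buffer negative control and 100% = Enniatin B positive control; higher means more Nile Red kept so more efflux inhibition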
Yeast cmpd fluor: compound fluorescence in yeast efflux pump counter-screen. shares compounds with Efflux pump inh. S. cerevisiae AD/pABC3, flow cytometry. fluorescence ratio to DMSO, % at 10 µM. 1,700 compounds, 4% hits. AID 588517;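 active = fluorescence ratio to DMSO above its plate's cutoff, the plate mean ratio plus 5 SD, cut at about 210% in these data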;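 note: unstained yeast with no Nile Red so the signal is compound autofluorescence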
CaMdr1 efflux inh: Candida Mdr1 efflux pump inhibition; shares compounds with Efflux pump inh; S. cerevisiae AD/CaMDR1, Nile Red efflux, flow cytometry; inhibition, % at 10 µM; 1,700 compounds, 1% hits; in the data active = inhibition above about 26%;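 note: 0% = DMSO vehicle and 100% = reference inhibitor; higher means more Nile Red retained so more efflux inhibition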
Cdr2 pump inh: inhibitors of Candida albicans Cdr2 efflux pump | shares compounds with Efflux pump inh | S. cerevisiae AD/CaCDR2, Nile Red retention, flow cytometry | Nile Red retention ratio vs DMSO, % at 10 µM | 1,700 compounds, 4% hits; in the data active = Nile Red retention ratio vs DMSO above about 190%;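 note: higher ratio means more blocking of Cdr2 efflux of the dye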
Cdr1 pump inh: inhibitors of Candida albicans Cdr1 efflux pump. S. cerevisiae AD/CaCDR1, Nile Red efflux, flow cytometry. inhibition, % at 10 µM. 1,700 compounds, 1% hits. shares compounds with Efflux pump inh;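 active = inhibition above the screen-wide mean plus twice its standard deviation, cut at about 32% in these data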
* = called active by the depositor; i = inactive; / = no result given; + = active, no number. Compounds with a hit are over-represented: about 4.8% of the library has one in this group of screens.

SMILES	Beta apoptosis	T cruzi inh	Mot1-301 SUMO	WT yeast gro inh	CSC inhib	Efflux pump inh	Yeast cmpd fluor	CaMdr1 efflux inh	Cdr2 pump inh	Cdr1 pump inh
C[C@H](CO)N1C[C@H](C)[C@@H](CN(C)Cc2ccc(C(=O)O)cc2)Oc2c(cccc2N(C)C)C1=O	-2	/	1	/	-13	0	/	/	/	/
O=C1NC[C@@H](c2ccccc2)OC(=O)[C@@H](Cc2ccc(F)cc2)C/C=C\C[C@@H]1CC(=O)N(CCO)Cc1ccccc1	5	/	20	/	20	0	/	/	/	/
O=C(O)c1cc(-c2cccnc2)nc2ccc(Br)cc12	-3	/	-4	-18	25	0	/	/	/	/
COc1ccc(C(=O)CSc2nnc(CNc3ccc(C)cc3C)n2Cc2ccco2)cc1	2	18	60	6	9	1.1*	106	0	103	0
COc1ccc(NC(=O)Nc2cccc3c2O[C@H](CN(C)C(=O)Nc2ccc(OC)cc2)[C@@H](C)CN([C@H](C)CO)C3=O)cc1	3	/	13	/	-14	0	101	0	116	0
COc1ccc2[nH]c3c(C)c4ccncc4c(C)c3c2c1	100*	58*	-13	/	-5	2.8*	125	0	103	0
O=C(c1ccc2c(c1)OCO2)N1CCC2(CC1)Oc1ccc(Cl)cc1C(=O)C21CC(c2ccccc2)=NO1 (stereo not given)	-1	25	-24	/	21	0	94	0	87	0
COc1cc(/C=N/N2CCN(c3ccc(Cl)cc3)CC2)cc(OC)c1OC(C)=O	-5	2	5	/	19	1.2*	89	0	108	0
CC1CC(N(C(=O)c2ccco2)c2ccccc2)c2ccccc2N1C(=O)c1ccco1 (stereo not given)	0	12	-16	16	-6	0	/	/	/	/
COc1cc(/C=N/NC(=O)/C(=C/c2ccccc2)CCO)ccc1O	-6	-2	218	6	1	1	/	/	/	/
COc1ccc(NC(=O)N(C)C[C@H]2Oc3c(NC(=O)Nc4c(C)noc4C)cccc3C(=O)N([C@H](C)CO)C[C@@H]2C)cc1	/	/	/	/	/	0	100	0	109	0
CCc1c(O)nc(SCC(=O)Nc2ccccc2OC)[nH]c1=O	-1	-11	-14	-7	-7	0	/	/	/	/
COc1ccccc1NC(=O)CC(NC1CCCCC1)C(=O)O (stereo not given)	-1	-27	-7	7	-15	0	/	/	/	/
O=C(c1cc(-c2ccccc2Cl)nc2ccc(Br)cc12)N1CCN(c2ccccn2)CC1	106*	37	234	/	16	5.3*	91	0	92	0
CC(CNC(=O)c1ccc(C(C)(C)C)cc1)CN(C)C (stereo not given)	3	7	-7	-10	12	2.0*	100	0	96	0
COc1ccc2[nH]c3c(=O)n(N)c(=O)[nH]c3c2c1	4	-3	-2	/	3	0	/	/	/	/
CC(C)Cn1nc(C(=O)Nc2nnc(C3CC3)s2)c2ccccc2c1=O	-1	/	-3	/	11	0.9*	113	0	116	0
CCNC(=O)N(C)C[C@H]1N[C@@](Cc2ccccc2)(C(=O)OC)[C@H]2C(=O)N(C)C(=O)[C@@H]12	/	/	/	/	/	0	/	/	/	/
O=C(NCCC1=CCCCC1)C1CCC(CNc2nc(=S)[nH]c3ccccc23)CC1 (stereo not given)	44	-13	-16	2	4	1.1*	115	0	108	0
Cc1noc(C)c1C(=O)N1CCC2(CC1)Oc1ccc(F)cc1C(=O)C21CC(c2ccc(Cl)cc2)=NO1 (stereo not given)	4	1	-22	/	-2	6.4*	100	0	98	0
CCC12C(=O)C(CC)(C(c3ccccc3)=C1c1ccccc1)[C@@H]1C(=O)N(c3ccccc3)C(=O)C12 (stereo not given in full)	29	35	71	30	20	0	/	/	/	/
CC(=O)NC1=NC(=O)/C(=C/c2cc(C)n(-c3ccc(NC(C)=O)cc3)c2C)S1	3	-19	-12	3	/	1.4*	120	0	97	2
O=[N+]([O-])c1ccc(COc2ccc(-c3[nH]ncc3-c3ccc(Cl)cc3)c(O)c2)cc1	17	38	-12	94*	82*	18*	109	0	112	0
CCCCC1C2=C(CCCC2=O)OC2=C1C(=O)CCC2	2	-1	-11	2	-11	7.6*	94	0	91	0
O=C(CN1C(=O)CC(c2ccco2)Sc2ccccc21)Nc1ccc2c(c1)OCCO2 (stereo not given)	-3	10	2	18	-10	0.7*	101	0	96	0
SMILES	Beta apoptosis	T cruzi inh	Mot1-301 SUMO	WT yeast gro inh	CSC inhib	Efflux pump inh	Yeast cmpd fluor	CaMdr1 efflux inh	Cdr2 pump inh	Cdr1 pump inh
O=C(C1CCCO1)N1CCN(S(=O)(=O)c2ccccc2)CC1 (stereo not given)	-2	-10	68	3	-10	5.9*	94	0	76	0
Cc1ccnc(SC2CC(=O)N(c3ccc(Br)cc3)C2=O)n1 (stereo not given)	11	0	i	/	38	1.1*	83	0	83	0
Oc1ccc(Br)cc1Cn1nnc2ccccc21	-1	-4	-9	/	5	0	/	/	/	/
Cc1ccc(CSC2=Nc3ccccc3C3=NC(CC(=O)NCc4ccco4)C(=O)N23)cc1 (stereo not given)	-9	6	-9	6	15	0.6*	99	0	114	0
Cc1cc(C)c(S(=O)(=O)N(C)CC(=O)NC2CCCC2)c(C)c1	-7	2	-19	7	-12	0	/	/	/	/
COc1cc(C(CC(=O)O)n2cnnn2)ccc1OC(C)C (stereo not given)	-1	-3	106	4	-4	0	/	/	/	/
c1ccc(-c2nc(-c3cccs3)[nH]c2-c2ccccc2)cc1	13	26	-5	4	7	0	/	/	/	/
Cc1cccc(C)c1NC(=O)C1CC2CCC1C2 (stereo not given)	/	2	-8	/	/	0.8*	113	0	120	0
COc1ccc(-n2c(SCC(=O)Nc3ncc(Cl)cc3Cl)nc3ccccc32)cc1	21	9	5	47	44	0.8*	98	0	107	0
N#Cc1cc(N2CCCCC2)c([N+](=O)[O-])cc1C#N	-2	-4	-1	-6	43	0	/	/	/	/
Cc1ccc(NC(=O)C2CCCN(C(=O)NCc3ccccc3)C2)c(C)c1 (stereo not given)	-3	-5	-5	/	10	0	/	/	/	/
O=C(CN1CC(c2ccccc2)CC1=O)N/N=C/c1cc(Br)ccc1O (stereo not given)	39	2	1	16	39	0	/	/	/	/
